The record followed here is ChEMBL document CHEMBL1240420, “Synthesis and biological evaluation of cinnamido linked pyrrolo[2,1-c][1,4]benzodiazepines as antimitotic agents” (Eur J Med Chem, 2010).

Common to all, as to assay type: functional
One assay has as its system SiHa. In words: Cytotoxicity against human SiHa cells after 48 hrs by SRB assay. In a few lines:
(§1)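 Cells grown in RPMI 1640 with 10% FBS and 2 mM L-glutamine, plated and left 24 h at 37 °C/5% CO2, then exposed continuously for 48 h to 0.1, 1, 10 and 100 µM in triplicate wells. Fixed with cold TCA (10% final), stained with 0.4% SRB, eluted with 10 mM Tris base, read at 540 nm (690 nm reference). GI50 from [(Ti−Tz)/(C−Tz)]×100 = 50; mean of three determinations.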

A further assay concerns PC-3. In words: Cytotoxicity against human PC3 cells after 48 hrs by SRB assay. Conditions: PC-3, 48 h. In a few lines:
(§2)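 Cells were grown in RPMI 1640 with 10% FBS and 2 mM L-glutamine, plated 24 h before dosing, then given continuous 48 h exposure at 0.1, 1, 10 and 100 µM in triplicate wells. Cells were fixed with cold TCA (10% final, 60 min, 4 °C), stained with 0.4% SRB in 1% acetic acid for 20 min, eluted with 10 mM Tris base, and read at 540/690 nm. GI50 was taken from [(Ti−Tz)/(C−Tz)]×100 = 50; three determinations were averaged.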
For orientation: Sulforhodamine B stains cellular protein and so reports cell mass.

In the next assay the test system is KB. Briefly: Cytotoxicity against human KB cells after 48 hrs by SRB assay. In a few lines: as §2
Assay [1] can be described thus: Cytotoxicity against human GURAV cells after 48 hrs by SRB assay. The procedure, abridged: as §2
In the next assay the test system is A549. In words: Cytotoxicity against human A549 cells after 48 hrs by SRB assay. Conditions: A549, 48 h. In a few lines:
as §2

A further assay relates to COLO 205. Briefly: Cytotoxicity against human COLO205 cells after 48 hrs by SRB assay. To be noted: COLO 205, 48 h. In a few lines:
as §2

In a further assay the test system is A2780. Briefly: Cytotoxicity against human A2780 cells after 48 hrs by SRB assay. To be noted: A2780, 48 h. The procedure, abridged: as §2
In another assay the test system is HOP-62. Briefly: Cytotoxicity against human HOP62 cells after 48 hrs by SRB assay. Conditions: HOP-62, 48 h. In a few lines:
as §2

Assay [2] can be described thus: Cytotoxicity against human DWD cells after 48 hrs by SRB assay. The procedure, abridged: as §2
Another assay concerns MCF7. Briefly: Cytotoxicity against human MCF7 cells after 48 hrs by SRB assay. Conditions: MCF7, 48 h. In a few lines:
as §2

For the next assay, the system named is ZR-75-1. Briefly: Cytotoxicity against human ZR-75-1 cells after 48 hrs by SRB assay. Conditions: ZR-75-1, 48 h. In a few lines:
as §1

Counter-ions that a name gives are not always drawn.

What is called GI50 is the concentration giving 50% growth inhibition. Read a low GI50 as greater sensitivity of the cells. Turning to `COc1cccc2c1C(=O)c1c(O)c3c(c(O)c1C2=O)C[C@@](O)(C(=O)CO)C[C@@H]3O[C@H]1C[C@H](N)[C@H](O)[C@H](C)O1` [DOXORUBICIN HYDROCHLORIDE], the GI50 was 150 nM in the assay with SiHa; 160 nM in the assay on PC-3; 130 nM with KB; 140 nM in [1]; less than 100 nM in the assay on A549; 130 nM with COLO 205. Also, the GI50 was less than 100 nM with A2780; 120 nM in the assay on HOP-62; 120 nM in [2]; less than 100 nM in the assay on MCF7; 120 nM in the assay with ZR-75-1.
Turning to `COc1cc(/C=C/C(=O)N2CCN(C(=O)/C=C/c3ccc(OCCCOc4cc5c(cc4OC)C(=O)N4CCC[C@H]4C=N5)c(OC)c3)CC2)ccc1OCCCOc1cc2c(cc1OC)C(=O)N1CCC[C@H]1C=N2`, the GI50 with SiHa was 160 nM; in the assay with PC-3, 150 nM; with KB, 140 nM; in assay [1] it was 140 nM; with A549 it was less than 100 nM; with COLO 205 it was less than 100 nM. Moreover, the GI50 in the assay on A2780 is 120 nM; in the assay on HOP-62, 150 nM; in assay [2], less than 100 nM; in the assay on MCF7, less than 100 nM; in the assay on ZR-75-1 it was less than 100 nM.
As to `COc1cc(/C=C/C(=O)N2CCN(C(=O)c3cc(OC)c(OC)c(OC)c3)CC2)ccc1OCCCCCOc1cc2c(cc1OC)C(=O)N1CCC[C@H]1C=N2`, the GI50 with SiHa was 140 nM; in the assay on PC-3, 140 nM; in the assay on KB, 120 nM; in assay [1], 130 nM; in the assay on A549, 110 nM; in the assay on COLO 205 it was less than 100 nM. Moreover, the GI50 is 110 nM with A2780; 150 nM in the assay on HOP-62; less than 100 nM in assay [2]; 130 nM with MCF7; 140 nM in the assay on ZR-75-1.
Turning to `COc1cc(/C=C/C(=O)N2CCOCC2)ccc1OCCCCCCOc1cc2c(cc1OC)C(=O)N1CCC[C@H]1C=N2`, the GI50 with SiHa was less than 100 nM; in the assay with PC-3, 170 nM; in the assay on KB it was less than 100 nM; in assay [1], less than 100 nM; with A549, less than 100 nM; in the assay on COLO 205, 150 nM. In addition, the GI50 with A2780 was less than 100 nM; in the assay with HOP-62 it was less than 100 nM; in assay [2], 150 nM; with MCF7, 150 nM; with ZR-75-1 it was 140 nM.
For `COc1cc2c(cc1O)N=C[C@@H]1CCCN1C2=O`, the GI50 turned out to be 170 nM in the assay with SiHa; 200 nM in the assay on PC-3; 170 nM with KB; 160 nM in assay [1]; 160 nM in the assay on A549; 110 nM with COLO 205. The GI50 in the assay on A2780 amounted to 140 nM; with HOP-62, 150 nM; in the assay with MCF7, 170 nM.
Take `COc1cc(/C=C/C(=O)N2CCOCC2)ccc1OCCCCCOc1cc2c(cc1OC)C(=O)N1CCC[C@H]1C=N2`: the GI50 in the assay with SiHa was 170 nM; with PC-3 it was less than 100 nM; in the assay with KB it was 150 nM; in assay [1], 160 nM; in the assay with A549 it was less than 100 nM; in the assay with COLO 205 it was less than 100 nM. Also, the GI50 was 140 nM with A2780; 170 nM with HOP-62; less than 100 nM in [2]; less than 100 nM with MCF7; less than 100 nM with ZR-75-1.
As to `COc1cc(/C=C/C(=O)N2CCN(C(=O)/C=C/c3ccc(OCCCCCCOc4cc5c(cc4OC)C(=O)N4CCC[C@H]4C=N5)c(OC)c3)CC2)ccc1OCCCCCCOc1cc2c(cc1OC)C(=O)N1CCC[C@H]1C=N2`, the GI50 with SiHa is less than 100 nM; with PC-3, 150 nM; in the assay on KB, less than 100 nM; in assay [1], less than 100 nM; in the assay with A549 it was 150 nM; in the assay on COLO 205, less than 100 nM. Also, the GI50 in the assay on A2780 was less than 100 nM; with HOP-62, less than 100 nM; in assay [2], less than 100 nM; in the assay with MCF7, 1900 nM; with ZR-75-1 it was 210 nM.
As to `COc1cc(/C=C/C(=O)N2CCN(C(=O)/C=C/c3ccc(OCCCCCOc4cc5c(cc4OC)C(=O)N4CCC[C@H]4C=N5)c(OC)c3)CC2)ccc1OCCCCCOc1cc2c(cc1OC)C(=O)N1CCC[C@H]1C=N2`, the GI50 is 2000 nM in the assay on SiHa; less than 100 nM in the assay with PC-3; 2000 nM in the assay on KB; 2300 nM in assay [1]; 110 nM in the assay on A549; less than 100 nM in the assay with COLO 205. For the same compound, the 50% growth inhibitory concentration (GI50) in the assay with A2780 was 160 nM; in the assay with HOP-62, 180 nM; in [2], less than 100 nM; in the assay with MCF7, 1000 nM; with ZR-75-1 it was less than 100 nM.
Regarding `COc1cc(/C=C/C(=O)N2CCN(C(=O)c3cc(OC)c(OC)c(OC)c3)CC2)ccc1OCCCCCCOc1cc2c(cc1OC)C(=O)N1CCC[C@H]1C=N2`, the GI50 in the assay with SiHa is 2500 nM; with PC-3, 1900 nM; in the assay with KB, 1900 nM; in [1] it was 1900 nM; in the assay with A549, 160 nM; with COLO 205, 2100 nM. Moreover, the GI50 was found to be 180 nM in the assay on A2780; 2600 nM with HOP-62; 170 nM in assay [2]; 180 nM in the assay with MCF7; 210 nM in the assay with ZR-75-1.
Turning to `COc1cc(/C=C/C(=O)N2CCN(C(=O)c3cc(OC)c(OC)c(OC)c3)CC2)ccc1OCCCCOc1cc2c(cc1OC)C(=O)N1CCC[C@H]1C=N2`, the GI50 is 170 nM with SiHa; less than 100 nM with PC-3; 150 nM in the assay on KB; 110 nM in assay [1]; 120 nM with A549; less than 100 nM in the assay on COLO 205. The GI50 was found to be 150 nM with A2780; 170 nM with HOP-62; 110 nM in assay [2]; 140 nM in the assay on MCF7; 150 nM in the assay with ZR-75-1.
As for `COc1cc(/C=C/C(=O)N2CCOCC2)ccc1OCCCOc1cc2c(cc1OC)C(=O)N1CCC[C@H]1C=N2`, the GI50 was 120 nM with SiHa; 130 nM in the assay on PC-3; less than 100 nM in the assay on KB; 100 nM in [1]; less than 100 nM with A549; 100 nM with COLO 205. Besides, the GI50 with A2780 is less than 100 nM; in the assay on HOP-62, 140 nM; in [2] it was less than 100 nM; with MCF7 it was less than 100 nM; in the assay with ZR-75-1 it was 120 nM.
